The M2OR odorant receptor database
Substitutions are numbered along the chain they refer to.

What was measured:
Details in all cases: stereoisomer not certain
OR11H12 (Homo sapiens) = target: T1, OR11H12 (Homo sapiens) (UniProt B2RN74)
T1 sequence (whole entry): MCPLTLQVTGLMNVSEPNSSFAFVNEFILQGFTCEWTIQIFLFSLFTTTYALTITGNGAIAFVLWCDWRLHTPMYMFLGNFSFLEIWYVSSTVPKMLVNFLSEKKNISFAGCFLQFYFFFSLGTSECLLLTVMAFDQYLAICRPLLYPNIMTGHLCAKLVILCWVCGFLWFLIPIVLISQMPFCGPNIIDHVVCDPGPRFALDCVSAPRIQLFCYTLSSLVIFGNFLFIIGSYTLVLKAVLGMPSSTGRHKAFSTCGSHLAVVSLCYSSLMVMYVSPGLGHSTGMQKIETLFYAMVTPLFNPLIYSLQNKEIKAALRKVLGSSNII
In short: (§1)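 Assay methods differ from source to source, frequently being transient luciferase assays in mammalian cell lines. For each receptor–molecule pair, the label responsive (active) applies when the original authors judged the measured signal statistically different from baseline, and non-responsive (inactive) applies otherwise.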

OR11H2 (Homo sapiens) = target: T2, OR11H2 (Homo sapiens) (UniProt Q8NH07)
T2 sequence (whole entry): T1 sequence (whole entry) with Q7H, T33S, T49I, W68R, C156Y, M181K, R199L, S269P
In short: as §1

OR11H4 (Homo sapiens) = target: T3, OR11H4 (Homo sapiens) (UniProt Q8NGC9)
T3 sequence (whole entry): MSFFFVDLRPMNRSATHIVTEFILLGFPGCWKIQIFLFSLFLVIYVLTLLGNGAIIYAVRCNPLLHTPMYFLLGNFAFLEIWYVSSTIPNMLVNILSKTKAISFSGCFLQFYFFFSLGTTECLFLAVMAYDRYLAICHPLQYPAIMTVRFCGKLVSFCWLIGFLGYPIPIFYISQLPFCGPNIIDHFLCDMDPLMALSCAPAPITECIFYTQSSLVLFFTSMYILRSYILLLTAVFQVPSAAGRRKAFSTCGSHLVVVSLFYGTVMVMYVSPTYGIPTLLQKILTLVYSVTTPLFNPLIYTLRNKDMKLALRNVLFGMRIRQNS
In short: as §1

OR11H6 (Homo sapiens) = target: T4, OR11H6 (Homo sapiens) (UniProt Q8NGC7)
T4 sequence (whole entry): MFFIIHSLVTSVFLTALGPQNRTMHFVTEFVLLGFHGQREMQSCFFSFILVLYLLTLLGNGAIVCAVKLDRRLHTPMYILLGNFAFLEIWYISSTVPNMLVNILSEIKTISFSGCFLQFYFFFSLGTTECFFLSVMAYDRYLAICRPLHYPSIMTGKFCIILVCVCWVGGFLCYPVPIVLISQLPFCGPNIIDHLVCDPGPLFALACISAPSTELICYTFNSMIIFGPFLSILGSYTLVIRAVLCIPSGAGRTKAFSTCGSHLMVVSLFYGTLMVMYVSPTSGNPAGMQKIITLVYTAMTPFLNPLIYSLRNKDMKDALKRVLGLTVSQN
In short: as §1

OR11L1 (Homo sapiens) = target: T5, OR11L1 (Homo sapiens) (UniProt Q8NGX0)
T5 sequence (whole entry): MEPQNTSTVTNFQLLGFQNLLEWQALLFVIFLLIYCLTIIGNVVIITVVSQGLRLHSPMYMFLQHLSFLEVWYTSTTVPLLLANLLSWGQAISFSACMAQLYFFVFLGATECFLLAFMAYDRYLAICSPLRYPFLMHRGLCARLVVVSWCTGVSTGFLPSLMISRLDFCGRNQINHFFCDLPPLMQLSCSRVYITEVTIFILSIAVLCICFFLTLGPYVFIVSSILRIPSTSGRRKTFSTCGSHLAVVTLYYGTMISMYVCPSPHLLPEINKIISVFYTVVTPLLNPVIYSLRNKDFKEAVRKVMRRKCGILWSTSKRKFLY
In short: as §1

OR12D2 (Homo sapiens) = target: T6, OR12D2 (Homo sapiens) (UniProt P58182)
T6 sequence (whole entry): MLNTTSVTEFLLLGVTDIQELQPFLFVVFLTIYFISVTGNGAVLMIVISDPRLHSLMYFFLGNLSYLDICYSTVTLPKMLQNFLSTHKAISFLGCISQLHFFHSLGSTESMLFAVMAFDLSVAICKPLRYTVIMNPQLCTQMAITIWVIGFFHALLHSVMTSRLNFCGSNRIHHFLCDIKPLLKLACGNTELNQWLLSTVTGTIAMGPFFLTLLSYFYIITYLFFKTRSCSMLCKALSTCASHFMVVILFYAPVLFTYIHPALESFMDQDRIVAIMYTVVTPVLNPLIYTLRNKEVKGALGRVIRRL
In short: as §1

OR12D3 (Homo sapiens) = target: T7, OR12D3 (Homo sapiens) (UniProt Q9UGF7)
T7 sequence (whole entry): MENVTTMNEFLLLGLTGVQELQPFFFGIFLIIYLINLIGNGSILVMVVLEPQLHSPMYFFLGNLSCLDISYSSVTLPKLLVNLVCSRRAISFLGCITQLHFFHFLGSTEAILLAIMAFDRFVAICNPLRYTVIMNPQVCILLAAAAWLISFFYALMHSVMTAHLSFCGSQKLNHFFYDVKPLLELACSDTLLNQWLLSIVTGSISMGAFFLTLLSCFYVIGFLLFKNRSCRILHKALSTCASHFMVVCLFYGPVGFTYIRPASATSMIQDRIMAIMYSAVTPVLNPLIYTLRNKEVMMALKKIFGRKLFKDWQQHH
In short: as §1

OR13A1 (Homo sapiens) = target: T8, OR13A1 (Homo sapiens) (UniProt Q8NGR1)
T8 sequence (whole entry): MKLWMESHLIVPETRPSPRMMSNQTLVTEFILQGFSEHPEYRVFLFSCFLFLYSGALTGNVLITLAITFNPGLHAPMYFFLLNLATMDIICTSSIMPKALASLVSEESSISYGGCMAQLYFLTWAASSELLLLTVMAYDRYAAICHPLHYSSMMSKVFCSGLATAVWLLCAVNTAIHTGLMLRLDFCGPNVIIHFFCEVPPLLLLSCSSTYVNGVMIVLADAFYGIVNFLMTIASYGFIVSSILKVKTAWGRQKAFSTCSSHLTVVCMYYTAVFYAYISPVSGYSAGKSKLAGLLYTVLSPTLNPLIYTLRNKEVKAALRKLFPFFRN
In short: as §1

OR13C2 (Homo sapiens) = target: T9, OR13C2 (Homo sapiens) (UniProt Q8NGS9)
T9 sequence (whole entry): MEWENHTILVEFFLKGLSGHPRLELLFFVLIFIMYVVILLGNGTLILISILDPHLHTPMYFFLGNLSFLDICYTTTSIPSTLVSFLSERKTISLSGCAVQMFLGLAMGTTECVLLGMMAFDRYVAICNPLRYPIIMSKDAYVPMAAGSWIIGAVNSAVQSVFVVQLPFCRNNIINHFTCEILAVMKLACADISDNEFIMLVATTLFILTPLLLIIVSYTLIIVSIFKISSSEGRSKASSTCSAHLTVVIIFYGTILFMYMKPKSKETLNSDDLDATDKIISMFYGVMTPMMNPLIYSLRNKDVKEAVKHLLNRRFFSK
In short: as §1

OR13C3 (Homo sapiens) = target: T10, OR13C3 (Homo sapiens) (UniProt Q8NGS6)
T10 sequence (whole entry): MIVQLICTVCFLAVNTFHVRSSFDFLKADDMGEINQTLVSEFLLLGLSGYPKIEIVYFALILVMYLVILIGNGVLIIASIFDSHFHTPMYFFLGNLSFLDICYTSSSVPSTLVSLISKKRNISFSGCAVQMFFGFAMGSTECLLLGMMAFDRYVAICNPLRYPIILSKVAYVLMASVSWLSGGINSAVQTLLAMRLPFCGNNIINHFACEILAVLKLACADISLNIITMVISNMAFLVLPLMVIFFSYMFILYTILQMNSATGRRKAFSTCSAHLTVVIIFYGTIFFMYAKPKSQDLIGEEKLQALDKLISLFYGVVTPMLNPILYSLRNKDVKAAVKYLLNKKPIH
In short: as §1

OR13C4 (Homo sapiens) = target: T11, OR13C4 (Homo sapiens) (UniProt Q8NGS5)
T11 sequence (whole entry): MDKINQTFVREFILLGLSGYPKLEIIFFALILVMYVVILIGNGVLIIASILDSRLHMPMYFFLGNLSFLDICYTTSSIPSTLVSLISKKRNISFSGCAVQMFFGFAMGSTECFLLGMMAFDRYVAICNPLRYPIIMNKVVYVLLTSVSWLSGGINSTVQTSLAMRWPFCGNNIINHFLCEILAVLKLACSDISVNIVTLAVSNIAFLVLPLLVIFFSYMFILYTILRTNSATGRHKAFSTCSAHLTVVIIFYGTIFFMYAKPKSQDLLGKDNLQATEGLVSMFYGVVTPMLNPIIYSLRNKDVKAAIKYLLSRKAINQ
In short: as §1

OR13C5 (Homo sapiens) = target: T12, OR13C5 (Homo sapiens) (UniProt Q8NGS8)
T12 sequence (whole entry): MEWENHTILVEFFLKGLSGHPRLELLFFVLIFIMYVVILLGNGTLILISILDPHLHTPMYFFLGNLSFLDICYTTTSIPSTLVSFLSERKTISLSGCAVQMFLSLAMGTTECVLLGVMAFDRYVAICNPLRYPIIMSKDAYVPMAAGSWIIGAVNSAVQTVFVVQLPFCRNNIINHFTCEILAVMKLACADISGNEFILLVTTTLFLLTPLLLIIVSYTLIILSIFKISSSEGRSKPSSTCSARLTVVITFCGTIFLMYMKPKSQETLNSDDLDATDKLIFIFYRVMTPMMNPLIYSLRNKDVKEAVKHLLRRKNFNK
In short: as §1

OR13C8 (Homo sapiens) = target: T13, OR13C8 (Homo sapiens) (UniProt Q8NGS7)
T13 sequence (whole entry): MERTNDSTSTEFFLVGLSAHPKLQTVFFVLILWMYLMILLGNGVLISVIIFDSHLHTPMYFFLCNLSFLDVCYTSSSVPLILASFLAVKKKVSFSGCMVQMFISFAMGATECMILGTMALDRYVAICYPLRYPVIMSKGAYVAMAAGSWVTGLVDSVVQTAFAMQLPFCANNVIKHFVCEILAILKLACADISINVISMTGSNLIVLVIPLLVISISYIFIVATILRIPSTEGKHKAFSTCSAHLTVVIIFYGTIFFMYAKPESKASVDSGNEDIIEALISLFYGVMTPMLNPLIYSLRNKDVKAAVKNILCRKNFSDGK
In short: as §1

OR13C9 (Homo sapiens) = target: T14, OR13C9 (Homo sapiens) (UniProt Q8NGT0)
T14 sequence (whole entry): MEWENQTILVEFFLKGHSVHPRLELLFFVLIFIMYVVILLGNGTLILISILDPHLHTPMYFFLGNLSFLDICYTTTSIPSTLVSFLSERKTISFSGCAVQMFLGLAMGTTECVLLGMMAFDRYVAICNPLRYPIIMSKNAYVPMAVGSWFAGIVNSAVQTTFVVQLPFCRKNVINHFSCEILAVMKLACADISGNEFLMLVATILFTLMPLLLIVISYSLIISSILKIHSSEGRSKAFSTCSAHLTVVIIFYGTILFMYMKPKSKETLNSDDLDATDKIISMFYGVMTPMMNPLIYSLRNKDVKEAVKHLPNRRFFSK
In short: as §1

OR13D1 (Homo sapiens) = target: T15, OR13D1 (Homo sapiens) (UniProt Q8NGV5)
T15 sequence (whole entry): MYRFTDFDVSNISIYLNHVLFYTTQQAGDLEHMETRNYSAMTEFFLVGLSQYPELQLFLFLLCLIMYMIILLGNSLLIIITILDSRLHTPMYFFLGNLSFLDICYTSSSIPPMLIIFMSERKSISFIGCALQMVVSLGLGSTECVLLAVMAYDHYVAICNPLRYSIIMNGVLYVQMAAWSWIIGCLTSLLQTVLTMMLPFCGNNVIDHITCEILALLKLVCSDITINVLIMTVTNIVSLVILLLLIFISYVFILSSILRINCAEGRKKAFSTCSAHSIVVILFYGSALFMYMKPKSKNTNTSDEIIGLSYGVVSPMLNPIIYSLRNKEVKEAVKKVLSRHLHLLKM
In short: as §1

OR13F1 (Homo sapiens) = target: T16, OR13F1 (Homo sapiens) (UniProt Q8NGS4)
T16 sequence (whole entry): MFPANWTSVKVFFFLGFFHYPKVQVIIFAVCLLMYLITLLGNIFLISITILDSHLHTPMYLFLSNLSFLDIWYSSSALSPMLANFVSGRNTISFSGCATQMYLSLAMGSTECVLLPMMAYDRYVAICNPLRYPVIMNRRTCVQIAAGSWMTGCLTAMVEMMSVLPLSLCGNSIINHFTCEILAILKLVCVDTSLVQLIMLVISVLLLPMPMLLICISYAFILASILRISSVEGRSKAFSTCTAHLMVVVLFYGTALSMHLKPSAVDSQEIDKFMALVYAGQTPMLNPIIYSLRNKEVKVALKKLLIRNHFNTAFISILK
In short: as §1

OR13G1 (Homo sapiens) = target: T17, OR13G1 (Homo sapiens) (UniProt Q8NGZ3)
T17 sequence (whole entry): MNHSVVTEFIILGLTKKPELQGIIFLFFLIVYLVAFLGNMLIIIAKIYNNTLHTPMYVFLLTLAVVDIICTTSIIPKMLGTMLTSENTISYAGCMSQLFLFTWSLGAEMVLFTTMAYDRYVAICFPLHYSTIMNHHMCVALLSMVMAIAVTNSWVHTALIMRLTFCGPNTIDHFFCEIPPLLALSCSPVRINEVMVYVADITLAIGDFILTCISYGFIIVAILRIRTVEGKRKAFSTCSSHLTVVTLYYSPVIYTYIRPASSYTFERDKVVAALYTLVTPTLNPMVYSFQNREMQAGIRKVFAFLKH
In short: as §1

Measured: odorant receptor agonist call

O=C1CCOc2ccccc21
inactive: OR11H12 (Homo sapiens)

CCC(S)C(C)CO (centres undefined)
not listed: OR11H12 (Homo sapiens)
inactive: all other assays above

Cc1cnc(C)c(C)n1
inactive: all assays above
